# Experimental data: publication PMC4834983 (Journal of medicinal chemistry, 2015)
# Key:
# MCF-7 cells = assay: CyQuant cell proliferation assay; type: cell-based; conditions: Homo sapiens, MCF7, 72 h, read-out: IC50 cell proliferation MCF-7
# How it was run: (§1)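 CyQuant DNA-dye proliferation assay on cultured cells after 72 h exposure to test compound. Viability expressed relative to DMSO-treated control cells.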
# [1] = tested on: protein tyrosine phosphatase (PTP)1B; assay: Immunoblotting, U251MG glioma cells; type: cell-based, human; conditions: 5 μM
# How it was run: (§2)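 U251MG cells given 5 μM test compound for 0–24 h. Whole-cell lysates of equal total protein immunoblotted for pErk1/2, Erk1/2, pS-Akt, Akt, pJAK2, JAK2, SOCS3 and PTP1B, with β-actin or GAPDH as loading reference.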
# [2] = Body weights and signs of toxicity in tumor-bearing mice; type: in vivo; conditions: 2 mg/kg, oral gavage, 33 days
# pErk1/2MAPK [3] = assay: Immunoblotting, EGF-stimulated NIH3T3/hEGFR fibroblasts; type: cell-based, mouse; conditions: 5 μM pre-treatment
# How it was run: (§3)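 NIH3T3/hEGFR fibroblasts pretreated with or without 5 μM test compound for 3 h, then stimulated with 1 μg/ml EGF for 12 min. Whole-cell lysates, equal total protein, immunoblotted for pStat1/Stat1, pStat5/Stat5 and pErk1/2/Erk1/2.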
# G10 cells = assay: Growth of glioma patient-derived xenograft cells in vitro; type: cell-based; conditions: Homo sapiens, read-out: inhibitory activity against growth of G10 cells
# pErk1/2MAPK [4] = assay: Immunoblotting, U251MG glioma cells; type: cell-based, human; conditions: 5 μM
# How it was run: as §2
# U373MG cells = assay: CyQuant cell proliferation assay; type: cell-based; conditions: Homo sapiens, U373 MG, 72 h, read-out: IC50 cell proliferation U373MG
# How it was run: as §1
# U251MG cells [5] = assay: Cell cycle distribution analysis; type: cell-based, human; conditions: 15 h treatment
# How it was run: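 U251MG cells synchronised by double thymidine block (2 mM) and released for 9 h, then given DMSO or 8 μM test compound for 15 h. Fixed overnight at −20 °C in 70% ethanol/3% FBS in PBS. Stained in PI/RNase buffer for 15 min at room temperature, then DNA content measured by flow cytometry.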
# U251MG cells [6] = assay: Scratch assay for migration; type: cell-based, human; conditions: 5 μM, 19-h treatment
# How it was run: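 Sub-confluent U251MG monolayers wounded with pipette tips and treated once with test compound (0–5 μM) or DMSO vehicle. Cells allowed to migrate into the denuded area over 19 h, then imaged by microscopy at 10×.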
# U251MG cells [7] = assay: BrdU incorporation assay; type: cell-based, human; conditions: 5 μM, at 24 h
# How it was run: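 U251MG cells on glass coverslips exposed to DMSO or 5 μM test compound for 3–24 h. BrdU (10 micromolar) added for the final 2 h. Fixed in 4% paraformaldehyde for 10 min, stained with anti-BrdU antibody and counterstained with DAPI. Imaged by fluorescence microscopy, and cells counted.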
# Stat3 = Stat3 DNA-binding activity/EMSA of nuclear extracts from treated glioma cells; type: cell-based, human; conditions: 5 μM, glioma cells, EMSA
# U251MG cells [8] = assay: Immunofluorescence staining/confocal microscopy of mitosis; type: cell-based, human; conditions: 15 h treatment
# How it was run: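 U251MG cells on coverslips synchronised by double thymidine block (2 mM) and released for 9 h. Then given DMSO, 100 nM paclitaxel or 8 μM test compound for 15 h. Fixed in 4% paraformaldehyde, permeabilised with 0.1% digitonin and blocked in 0.2% BSA. Stained with anti-β-tubulin (1:350) and anti-MAP1B (1:300) for 1 h at room temperature, then fluorescent secondaries and DAPI; confocal imaging.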
# [9] = tested on: U251MG subcutaneous tumor xenografts; assay: Subcutaneous glioma xenograft tumor growth; type: in vivo, mouse; conditions: 2 mg/kg, oral gavage, 33 days
# How it was run: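 Female athymic nude mice, 4 weeks old, injected subcutaneously in the left flank with 7.3 ×10^6 U251MG cells in PBS/matrigel. At 20 days (tumours 170–250 mm3), mice grouped by matched mean tumour size. Dosed 2 mg/kg by oral gavage in 1% DMSO vehicle, three times weekly, for 33 days. Caliper volumes (V = 0.52 × a2 × b) and body weights recorded; paired t test against vehicle.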
# pStat1 = assay: Immunoblotting, EGF-stimulated NIH3T3/hEGFR fibroblasts; type: cell-based, mouse; conditions: 5 μM pre-treatment
# How it was run: as §3
# SF295 cells = assay: CyQuant cell proliferation assay; type: cell-based; conditions: Homo sapiens, SF-295, 72 h, read-out: IC50 cell proliferation SF295
# How it was run: as §1
# pYStat3 = assay: Immunoblotting of pStat3 in treated U251MG cells; type: cell-based, human; conditions: 5 μM, glioma cells, immunoblotting
# How it was run: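 Whole-cell lysates from U251MG cells given test compound at 5 μM for 0–24 h, or at 0–5 μM for 2 h. Immunoblotted for pY705Stat3 and total Stat3, with GAPDH as loading reference.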
# pStat3 [10] = assay: Immunoblots of tumor tissue lysates from treated mice; type: in vivo, mouse; conditions: four-to-five cases out of six
# How it was run: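 After oral dosing, lysates of residual subcutaneous U251MG tumour tissue from treated and 1% DMSO vehicle mice. Immunoblotted for pStat3 and Stat3, with GAPDH as loading reference.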
# pStat3 [11] = assay: Immunoblotting of pStat3 in patient-derived xenograft cells; type: cell-based, human; conditions: 5 μM, 3 h
# How it was run: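 Glioma patient-derived xenograft G22 cells (DMEM, 5–10% heat-inactivated FBS) given 5 μM test compound for 0–24 h. Whole-cell lysates immunoblotted for pStat3 and Stat3, with GAPDH as loading reference.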
# pStat5 = assay: Immunoblotting, EGF-stimulated NIH3T3/hEGFR fibroblasts; type: cell-based, mouse; conditions: 5 μM pre-treatment
# How it was run: as §3
# U251MG cells [12] = assay: Colony survival assay; type: cell-based, human; conditions: 1 μM, treated once
# How it was run: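 Cells seeded as single cells at 250 per well and treated once the next day with test compound (0–5 μM) for 72 h. Grown until large colonies were visible: 1 week for NIH3T3, 2 weeks for U251MG. Colonies stained with crystal violet for 4 h and counted.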
structure (smiles),measurement,setting,value
C/C=C(\C)C(=O)OCC1=C2/C(=C\[C@@]3(C)CC[C@](O)(O3)[C@H](C)C[C@@H]2O)OC1=O [Compound 22],IC50,MCF-7 cells,4.8 to 9.6 µM
same,effect on PTP1B levels,[1],no effects
same,body weights or obvious signs of toxicity,[2],No significant changes
same,effect on EGF-stimulated pErk1/2MAPK levels,pErk1/2MAPK [3],no effect
same,inhibition at 5 µM,G10 cells,45 to 60%
same,effect on pErk1/2MAPK levels,pErk1/2MAPK [4],no effects
same,IC50,U373MG cells,6.6 to 8.2 µM
same,cell cycle distribution,U251MG cells [5],induced G2/M accumulation
same,migration into the denuded area,U251MG cells [6],slowed migration
same,cell proliferation measured by BrdU incorporation,U251MG cells [7],significantly impaired
same,effect on Stat3 DNA-binding activity in treated tumor cells,Stat3,strongly inhibited
same,chromatid structures and sister-chromatids segregation (mitosis),U251MG cells [8],caused defects
same,growth of subcutaneous U251MG xenografts,[9],inhibited growth
same,effect on EGF-stimulated pStat1 levels,pStat1,no effect
same,IC50,SF295 cells,7.4 to 18.3 µM
same,effect on pStat3 in treated tumor cells,pYStat3,strongly inhibited
same,pStat3 and Stat3 levels in residual tumor tissues,pStat3 [10],lower
same,effect on Phospho-Stat3 in G22 cells,pStat3 [11],strongly inhibited
same,effect on EGF-stimulated pStat5 levels,pStat5,no effect
same,U251MG colony formation,U251MG cells [12],completely inhibited
